The structures appear in SMILES notation. Calls of active or inactive are those of the source.

A short description of data set [1]: Half-life estimated in human plasma. In kind it is ADME. The gist of the method:
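Compounds incubated in human plasma. Breakdown followed by TLC separation, and half-life estimated from this.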

Data set [2] relates to CEM-c113. Kind of data set: Antiviral activity measured in lymphocytic cell line (CEM-C113) infected with HIV-1 cell free supernatants. In kind it is functional, cell-based. The settings on record: Homo sapiens. Put shortly: (§1)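 CEM-Cl13 T-lymphoblastoid cells in RPMI 1640 with 5% heat-inactivated FCS at 37 °C, 5% CO2. Wells seeded with 10000 cells and given compound dilutions in triplicate (DMF stock diluted in water, at most 0.1% DMF final). Infected with HIV-1 LAV-Bru cell-free supernatant at 50-250 times the minimal infecting dose, cultured 7 days. MTT viability read at 540 nm. EC50 is the dose giving 50% protection from CPE. SI is IC50/EC50.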

A short description of data set [3]: Selectivity index expressed as ratio of IC50 (CEM-C113) to EC50 from MTT assay; inactive. In kind it is functional. The gist of the method: as §1
(In general: Tetrazolium assays rely on reduction of a dye to a coloured formazan, in cell work by metabolically active cells.)

Data set [4] has as its system CEM-c113. Kind of data set: Effective concentration that reduces HIV-induced cytopathic effect by 50% was determined by MTT assay. In kind it is functional, cell-based. The settings on record: Homo sapiens. Put shortly:
as §1
Background: Damage to the host cells serves as the signal in cytopathic effect assays.

Data set [5] is described as follows: Selectivity index expressed as ratio of IC50 (CEM-C113) to EC50 from MTT assay. In kind it is functional. Put shortly: as §1
The target in data set [6] is Human immunodeficiency virus type 1 reverse transcriptase (Human immunodeficiency virus 1) (UniProt Q72547). The data set is described as follows: Selectivity index expressed as ratio of IC50 (CEM-C113) to EC50 from RT assay. Put shortly:
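HIV-1 LAV-Bru cell-free supernatant used to infect CEM-Cl13 cells (10000/well, triplicate compound dilutions, 7-day culture). EC50 is 50% reduction of RT activity. SI is the ratio of the mock-infected MTT IC50 to this EC50.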

On to `CCCCCCCCCCCCCCCCNC(=O)OCC1C=CC(n2cc(C)c(=O)[nH]c2=O)O1` (centres undefined), for which, in data set [1], the half-life was above 24 h. The concentration for half-maximal inhibition (IC50) with CEM-c113 [2] is above 20 µM. The Selectivity index result in data set [3] was “inactive”. This compound gave a 50% effective concentration (EC50) in the data set on CEM-c113 [4] above 20 µM.
On to `CCCCCCCCCCCCCCCCOC(=O)OCC1C=CC(n2cc(C)c(=O)[nH]c2=O)O1` (centres undefined), for which, in data set [1], the half-life is above 24 h. In addition, the IC50 in the data set with CEM-c113 [2] was above 20 µM. Also, the Selectivity index in data set [5] is above 66. In addition, the EC50 in the data set on CEM-c113 [4] worked out at 0.3 µM.
For `CCCCCCCCCCCCCCCCOP(=O)(OCCC#N)OCC1C=CC(n2cc(C)c(=O)[nH]c2=O)O1` (centres undefined), in data set [1], the half-life was 12 h. In addition, in the data set on CEM-c113 [2], the half-maximal inhibitory concentration (IC50) worked out at 17 µM. For the same compound, the Selectivity index in data set [5] was determined as 4. Besides, a half-maximal response with CEM-c113 [4] (EC50) required 4.3 µM.
As to `CCCCCCCCCCCCCCCC(=O)OCC1C=CC(n2cc(C)c(=O)[nH]c2=O)O1` (centres undefined), in data set [1], the half-life is 4 h. For the same compound, the half-maximal inhibitory concentration (IC50) with CEM-c113 [2] was found to be 4 µM. Moreover, the Selectivity index in data set [6] is 50; in data set [5], 40. In the data set on CEM-c113 [4], the EC50 is 0.1 µM.
For `Cc1cn(C2C=CC(COP(=O)(OCCC#N)OCC3C=CC(n4cc(C)c(=O)[nH]c4=O)O3)O2)c(=O)[nH]c1=O` (centres undefined), the half-life in data set [1] was 12 h. This compound came in with an IC50 with CEM-c113 [2] of 17 µM. Further, in data set [5], the Selectivity index is 17. This compound gave an EC50 with CEM-c113 [4] of 1 µM.
`CCCCCCCCCCCCCCCCOP(=O)(O)OCC1C=CC(n2cc(C)c(=O)[nH]c2=O)O1` (centres undefined): in data set [1], the half-life was above 24 h. The IC50 with CEM-c113 [2] amounted to 10 µM. Moreover, the Selectivity index in data set [6] stood at 50; in data set [5], 83. The same compound gave a concentration giving a half-maximal response (EC50) in the data set on CEM-c113 [4] of 0.12 µM.
In the case of `Cc1cn([C@H]2C[C@H](N=[N+]=[N-])[C@@H](CO)O2)c(=O)[nH]c1=O` [ZIDOVUDINE], in the data set on CEM-c113 [2], the half-inhibitory concentration (IC50) was found to be 20 µM. For the same compound, the Selectivity index in data set [6] is 2000; in data set [5] it was 3330. In addition, the EC50 in the data set on CEM-c113 [4] was 0.006 µM.
On to `Cc1cn(C2C=CC(COP(=O)(O)OCC3C=CC(n4cc(C)c(=O)[nH]c4=O)O3)O2)c(=O)[nH]c1=O` (centres undefined), for which the half-life in data set [1] is above 24 h. This compound displayed a concentration for half-maximal inhibition (IC50) with CEM-c113 [2] of 100 µM. Also, the Selectivity index was found to be 2000 in data set [6] and 5000 in data set [5]. Further, in the data set on CEM-c113 [4], the response was half-maximal at 0.02 µM (EC50).
With `Cc1cn([C@H]2C=C[C@@H](CO)O2)c(=O)[nH]c1=O` [STAVUDINE], the concentration for half-maximal inhibition (IC50) in the data set with CEM-c113 [2] turned out to be 10 µM. The values for the Selectivity index in data set [6] and in data set [5] were 200 and 125, respectively. In addition, a half-maximal response with CEM-c113 [4] (EC50) required 0.08 µM.

As a reminder, the half-life is the time needed for the level to fall by half in the phase considered. By IC50 is commonly meant the concentration that gives 50% inhibition. By EC50 is commonly meant the concentration giving half of the maximal effect.
